Twelve molecules from ChEMBL document CHEMBL4196032, “Conformational mimetics of the α-methyl chalcone TUB091 binding tubulin: Design, synthesis and antiproliferative activity” (Eur J Med Chem, 2018) can be followed below.

The pIC50 is the negative decadic logarithm of the IC50, by convention in mol/L. High values mean a low IC50, low ones a high IC50.

Test [1] relates to HeLa. The test can be described thus: Antiproliferative activity against human HeLa cells after 3 days by coulter counting method. The test is classed as functional, cell-based. Conditions: 72 h. In short, it runs like this: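 HeLa seeded at 10,000 cells/well; various compound concentrations added 24 h later; after 3 days incubation cells trypsinized and counted by Coulter counter.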

The subject of test [2] is CCRF-CEM. Kind of test: Antiproliferative activity against human CEM cells after 96 hrs by coulter counting method. The test is classed as functional, cell-based. The essentials:
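Suspension cells (CEM, L1210) seeded at 60,000 cells/well together with graded compound concentrations; grown 96 h, then counted by Coulter counter.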

The next test concerns L1210. Kind of test: Antiproliferative activity against mouse L1210 cells after 96 hrs by coulter counting method. The test is classed as functional, cell-based. As to conditions: L1210, 96 h. In short, it runs like this: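 Suspension cells (CEM, L1210) seeded at 60,000 cells/well together with graded compound concentrations; grown 96 h, then counted by Coulter counter. IC50 = concentration reducing cell proliferation by 50%.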

The subject of test [3] is HMEC-1. Kind of test: Antiproliferative activity against human HMEC1 cells after 4 days by coulter counting method. The test is classed as cell-based. Conditions: HMEC-1, 96 h. In short, it runs like this: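 HMEC-1 seeded at 20,000 cells/well; 5-fold compound dilutions added after 24 h; 4 days proliferation, trypsinized, Coulter counted.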
Test [4] is filed under the species Bos taurus. Kind of test: Inhibition of calf brain tubulin polymerization at 30 uM measured for 6000 secs by spectrophotometric method. The essentials:
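Calf brain tubulin, gel-filtered into GAB buffer (10 mM sodium phosphate, 1 mM EGTA, 25% glycerol, 0.1 mM GTP, pH 7.0) at 25 µM, degassed; compound at 30 µM. Assembly at 37 °C followed by absorbance at 350 nm up to 6000 s; DMSO and podophyllotoxin controls; normalized absorbance.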

Test [5] relates to HeLa. Kind of test: Cell cycle arrest in human HeLa cells assessed as accumulation at G2/M phase at 0.1 uM after 24 hrs by propidium iodide staining based flow cytometry. The test is classed as functional. The essentials: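 HeLa in DMEM + 10% FBS, 125,000 cells/well; compound added after 24 h for 24 h. DNA stained with propidium iodide kit, analysed by flow cytometry within 3 h; debris/clumps gated out; sub-G1, G1, S, G2/M percentages from region markers.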

A further test concerns the target Tubulin (Homo sapiens) (UniProt P68371+Q9H4B7+P0DPH7+P68366+Q13509+Q71U36+P04350+Q3ZCM7+P07437+P68363+Q9BQE3+Q6PEY2+Q13885+Q9BVA1+Q9BUF5). The test can be described thus: Inhibition of tubulin polymerization in human HeLa cells assessed as reduction in mitotic spindle formation by measuring aberrant multipolar spindle formation at 0.1 to 0.3 uM after 24 hrs by Hoechst 33342 staining based immunofluorescence microscopic method. The test is classed as cell-based. The essentials: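 HeLa seeded overnight on poly-L-lysine-coated slides, treated 24 h with compound or 0.1% DMSO. Fixed, permeabilized, stained with anti-β-tubulin (2 µg/ml) then Alexa Fluor 555 anti-mouse (4 µg/ml); nuclei with Hoechst 33342 (2 µg/ml); spindles imaged by fluorescence microscopy.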

The species entered for test [6] is Bos taurus. Kind of test: Inhibition of R-PT binding to calf brain tubulin after 30 mins by fluorescence assay. In short, it runs like this: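 Competition assay: 0.2 µM R-PT premixed with 0.2 µM calf brain tubulin in GAB buffer, ligand at 0–70 µM; 30 min at 25 °C, fluorescence read at 456 nm (ex 374 nm). Binding constants derived from competition data; racemates tested.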

For test [7], the system named is HeLa. The test can be described thus: Antiproliferative activity against human HeLa cells. The test is classed as functional, cell-based. In short, it runs like this:
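Cervical carcinoma cells plated at 10,000 cells/well in 48-well plates. Varied concentrations added after 24 h, then 3 days of incubation. Cells trypsinized and Coulter-counted. IC50 is the concentration giving 50% reduction of proliferation.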

Test [8] has as its system HMEC-1. The test can be described thus: Antiproliferative activity against human HMEC1 cells. The test is classed as cell-based. The essentials:
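HMEC-1 microvascular endothelial cells plated at 20,000 cells/well in 48-well plates. 5-fold dilutions added after 24 h, then 4 days of growth. Cells trypsinized and counted by Coulter counter. IC50 is the concentration halving proliferation.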

Test [9] has as its system CCRF-CEM. The test can be described thus: Antiproliferative activity against human CEM cells. The test is classed as functional, cell-based. In short, it runs like this:
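Suspension cells seeded at 60,000 cells/well in 96-well plates together with a range of compound concentrations. Grown 96 h, then counted by Coulter counter. IC50 taken as the concentration reducing proliferation by 50%.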

pIC50: −log10 of the molar value. Calls of active or inactive are those of the source. The calls are words filed in the database; no cut-off is given here.

For the molecule `COc1ccc2c(c1)CCC(C(=O)c1ccc(OC)c3c1OCO3)C2` (racemic), the pIC50 in the test on HeLa [1] was 4.06; in the test on CCRF-CEM [2] it was 4.41; in the test with L1210 it was 3.80; with HMEC-1 [3] it was 4.42.
For `COc1ccc2c(c1)CCC(C(=O)c1ccc(OC)c(OC)c1)C2` (racemic), the pIC50 in the test with HeLa [1] is less than 3.60; in the test with CCRF-CEM [2], 3.66; in the test on L1210, less than 3.60; in the test on HMEC-1 [3] it was less than 3.60. Moreover, the inhibition entry in the test listed under Bos taurus [4] was “inactive”.
For `COc1ccc(C(=O)C2CCc3c(ccc(OC)c3[N+](=O)[O-])C2)c(OC)c1OC` (racemic), the pIC50 was 6.09 in the test on HeLa [1], 6.07 in the test with CCRF-CEM [2], 5.38 in the test on L1210 and 5.28 in the test with HMEC-1 [3]. Further, in the test filed under Bos taurus [4], the inhibition result is “Active”.
Consider `COc1cc2c(cc1[N+](=O)[O-])CC(C(=O)c1ccc(OC)c(OC)c1OC)CC2` (racemic), for which the pIC50 in the test with HeLa [1] is less than 3.60; in the test with CCRF-CEM [2], less than 3.60; in the test with L1210, less than 3.60; with HMEC-1 [3] it was 3.70.
Regarding `COc1cc([C@@H]2c3cc4c(cc3[C@H](O)[C@H]3COC(=O)[C@H]23)OCO4)cc(OC)c1OC`, in the test filed under Bos taurus [4], the inhibition result is “Active”.
`COc1ccc(/C=C\c2cc(OC)c(OC)c(OC)c2)cc1OP(=O)(O)O` [FOSBRETABULIN DISODIUM]: the pIC50 is 7.89 in the test with HeLa [1], 7.96 in the test with CCRF-CEM [2], 8.68 in the test on L1210 and 8.54 in the test with HMEC-1 [3].
For the molecule `COc1ccc(C(=O)C2CCc3c(ccc(OC)c3N)C2)cc1OC` (racemic), the pIC50 in the test on HeLa [1] is 4.64; with CCRF-CEM [2], 5.20; in the test on L1210, 4.28; in the test with HMEC-1 [3], 3.91.
In the same order, the values of `COc1ccc2c(c1)CCC(C(=O)c1ccc(OC)c(OC)c1O)C2` (racemic) are 4.40, 4.42, 4.12 and not above 3.60.
Take `COc1ccc2c(c1N)CCC(C(=O)c1ccc(OC)c(OC)c1OC)C2` (racemic): the pIC50 is 7.52 in the test with HeLa [1], 7.66 in the test with CCRF-CEM [2], 7.57 in the test with L1210 and 7.33 in the test on HMEC-1 [3]. Besides, the result with HeLa [5] was Active. Further, the inhibition entry on Tubulin (Homo sapiens) and in the test filed under Bos taurus [4] was “Active” each time. In the test listed under Bos taurus [6], the Kb was determined as 2.4 ×10⁶ /M.
For the molecule `COc1ccc2c(c1)CCC(C(=O)c1ccc(OC)c(OC)c1OC)C2` (racemic), the pIC50 is 6.40 in the test with HeLa [1], 6.77 in the test on CCRF-CEM [2], 6.62 in the test with L1210 and 5.92 with HMEC-1 [3]. Moreover, the inhibition result in the test filed under Bos taurus [4] was “Active”.
`COc1ccc(/C=C(\C)C(=O)c2cc(OC)c3c(c2)OCO3)cc1N`: the pIC50 was 8.41 in the test on HeLa [7], 8.64 in the test with HMEC-1 [8], 9.00 in the test on L1210 and 9.00 in the test with CCRF-CEM [9]. In addition, in the test listed under Bos taurus [4], the inhibition result is “Active”.
Take `COc1cc2c(cc1N)CC(C(=O)c1ccc(OC)c(OC)c1OC)CC2` (racemic): the pIC50 in the test on HeLa [1] was 6.13; with CCRF-CEM [2], 6.32; in the test with L1210, 6.07; in the test with HMEC-1 [3], 5.89.
